Reference: publication PMC5352491 (ACS chemical neuroscience, 2016)
Entries after “also recorded” stand apart in the source; their conditions may differ. Where two headings read alike, the source gives them in different places.

Experiments:
[1] = molecular target: human μ opioid receptor (μ-OR) (Homo sapiens, UniProt P35372); test: cell-based; type: cell-based
[2] = molecular target: human δ opioid receptor (δ-OR) (Homo sapiens, UniProt P41143); test: calcium mobilization assay, δ-OR agonist activity; type: cell-based; conditions: for δ-OR agonist activity in HTS of extract / LC-MS fractions: approximately 20.0 μg/mL, DPDPE control 100 nM; for activity at δ-OR (agonist or antagonist): up to 50.0 μM
μ-OR [3] = test: fluorescent endocytosis assay; type: cell-based; conditions: 30 min; DAMGO 1 μM, others 10 μM
μ-OR [4] = test: biotin protection endocytosis assay; type: cell-based; conditions: 10 μM each, 30 min
WT C57BL/6 mice [5] = test: forced swim test, wild type mice; type: in vivo; conditions: 40 mg/kg ip; for antidepressant-like activity in forced swim test: p = 0.003 vs saline, 40 mg/kg
How it was run: (§1)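 Male C57BL/6 mice (wild type or δ-OR knockout littermates, 8–10 weeks, 9 per group) on a 12-h reversed light/dark cycle, tested in the dark phase after 2 h room habituation. Given saline vehicle or test compound (40 mg/kg ip), then placed in a water cylinder (30 cm diameter, 22–24 cm deep, 36.0 ± 0.2 °C) for 6 min. Video recorded; seconds immobile scored.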

δ-KO C57BL/6 mice [6] = test: forced swim test, δ-OR knockout mice; type: in vivo; conditions: 40 mg/kg ip, p = 0.20 vs saline
How it was run: as §1

WT C57BL/6 mice [7] = conditions: unknown target; cited from earlier work
δ-KO C57BL/6 mice [8] = conditions: mouse, in vivo, ip, 40 mg/kg
WT C57BL/6 mice [9] = conditions: mouse, in vivo, ip, 40 mg/kg
HEK 293T cells = test: toxicity seen in the β-arrestin-2 recruitment assay; type: cell-based; conditions: cells of the β-arrestin-2 dose-response
human μ-OR [10] = molecular target: T1, human μ-OR (Homo sapiens, UniProt P35372); test: cell-based; conditions: HEK-293T, read-out: Gi Emax(%)
Target sequence in this assay (P35372 whole entry): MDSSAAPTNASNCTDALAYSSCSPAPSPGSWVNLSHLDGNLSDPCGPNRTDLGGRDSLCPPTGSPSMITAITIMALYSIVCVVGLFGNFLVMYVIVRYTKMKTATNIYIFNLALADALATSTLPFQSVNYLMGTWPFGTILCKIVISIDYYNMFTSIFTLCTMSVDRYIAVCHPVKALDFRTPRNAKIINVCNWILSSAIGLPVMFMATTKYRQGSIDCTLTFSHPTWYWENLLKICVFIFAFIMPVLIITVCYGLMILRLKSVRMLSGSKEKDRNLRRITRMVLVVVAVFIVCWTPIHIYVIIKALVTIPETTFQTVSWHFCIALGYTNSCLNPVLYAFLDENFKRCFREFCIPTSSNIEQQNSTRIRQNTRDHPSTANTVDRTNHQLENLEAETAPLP

human μ-OR [11] = molecular target: T1, human μ-OR; test: cell-based; conditions: HEK-293T, read-out: β-arrestin-2 Emax (%)
Target sequence in this assay (P35372 whole entry): as above
Target sequence in this assay (P32121 whole entry partner): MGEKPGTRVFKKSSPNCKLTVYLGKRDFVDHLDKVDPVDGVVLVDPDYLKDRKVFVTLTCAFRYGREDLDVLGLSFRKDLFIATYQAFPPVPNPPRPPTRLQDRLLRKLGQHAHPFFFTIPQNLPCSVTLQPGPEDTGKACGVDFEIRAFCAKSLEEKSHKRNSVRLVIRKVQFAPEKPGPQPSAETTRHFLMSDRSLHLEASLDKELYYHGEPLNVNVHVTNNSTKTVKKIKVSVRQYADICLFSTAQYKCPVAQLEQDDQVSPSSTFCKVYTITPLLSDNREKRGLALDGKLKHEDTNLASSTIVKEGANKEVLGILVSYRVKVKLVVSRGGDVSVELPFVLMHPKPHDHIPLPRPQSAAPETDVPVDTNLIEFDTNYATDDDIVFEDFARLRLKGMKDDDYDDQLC

κ-OR = κ-OR (Homo sapiens, UniProt P41145); test: κ-OR agonist/antagonist screen; type: cell-based; conditions: up to 50.0 μM
Sequence of κ-OR (P41145 whole entry): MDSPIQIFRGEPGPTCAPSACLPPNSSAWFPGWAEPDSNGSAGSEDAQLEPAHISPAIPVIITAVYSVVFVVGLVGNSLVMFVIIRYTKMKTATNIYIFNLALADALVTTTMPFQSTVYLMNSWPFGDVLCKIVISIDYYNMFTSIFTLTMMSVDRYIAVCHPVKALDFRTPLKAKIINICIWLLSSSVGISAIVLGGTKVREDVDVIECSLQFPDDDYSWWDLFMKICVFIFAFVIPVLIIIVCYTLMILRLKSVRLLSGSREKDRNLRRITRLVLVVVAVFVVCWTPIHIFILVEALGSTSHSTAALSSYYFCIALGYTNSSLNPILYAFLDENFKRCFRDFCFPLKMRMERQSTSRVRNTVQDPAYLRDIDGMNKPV

Sequence of human μ opioid receptor (μ-OR) (P35372 whole entry): as the sequence (P35372 whole entry) above
Sequence of human δ opioid receptor (δ-OR) (P41143 whole entry): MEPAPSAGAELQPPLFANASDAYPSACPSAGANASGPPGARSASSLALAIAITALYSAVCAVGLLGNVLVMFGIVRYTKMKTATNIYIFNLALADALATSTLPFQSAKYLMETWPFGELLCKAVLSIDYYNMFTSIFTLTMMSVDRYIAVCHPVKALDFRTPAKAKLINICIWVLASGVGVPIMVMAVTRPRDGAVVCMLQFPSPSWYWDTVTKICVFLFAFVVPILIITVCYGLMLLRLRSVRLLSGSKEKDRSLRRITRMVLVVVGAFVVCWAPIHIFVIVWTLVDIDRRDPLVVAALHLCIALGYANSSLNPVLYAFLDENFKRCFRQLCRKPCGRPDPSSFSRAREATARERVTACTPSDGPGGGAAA

COc1cc2ccnc3c2c(c1O)NC=C3 [9-demethyl aaptamine (11), 9-demethyl aaptamine]
μ-OR agonist activity in HTS of extract / LC-MS fractions [1]: very weak partial agonism | EC50 ([1]; read-out: EC50 μ-OR): 6.03 ± 1.2 µM | δ-OR agonist activity in HTS of extract / LC-MS fractions [2]: measurable δ-OR agonist activity

O=C1c2ccccc2-[n+]2ccc3c([nH]c4cc(Br)ccc43)c21 [10 bromofascaplysin (18), 10 bromofascaplysin]
EC50 ([1]; read-out: EC50 μ-OR): 4.2 ± 3.7 µM

C[C@@H](NC(=O)[C@@H](N)Cc1ccc(O)cc1)C(=O)NCC(=O)N(C)[C@@H](Cc1ccccc1)C(=O)NCCO [DAMGO (6), DAMGO]
μ-OR endocytosis by immunofluorescence (μ-OR [3]): also promoted endocytosis; also recorded: promoted μ-OR endocytosis | μ-OR endocytosis, biotin protection assay (μ-OR [4]): promoted significant endocytosis | μ-OR endocytosis, biotin protection assay (μ-OR [4]; listed as DAMGO): promoted μ-OR endocytosis

COc1cc2ccnc3c2c(c1OC)NC=C3 [aaptamine (10), aaptamine]
EC50 [1]: 10.1 ± 1.4 µM | antidepressant-like activity in forced swim test (WT C57BL/6 mice [5]; listed as Aaptamine): showed antidepressant-like activity in WT | antidepressant-like activity in forced swim test (WT C57BL/6 mice [5]; listed as aaptamine): showed antidepressant-like activity | time immobile in forced swim test (average) (WT C57BL/6 mice [5]; saline ~30 s): ~ 10 s | effect in forced swim test (δ-KO C57BL/6 mice [6]; listed as Aaptamine): antidepressant-like activity in WT but not δ-KO mice | effect in forced swim test (δ-KO C57BL/6 mice [6]; listed as aaptamine): no effect | EC50 [2]: 5.1 ± 0.2 µM | effect on immobility time in forced swim test (WT C57BL/6 mice [7]): significant effect on the immobility time | effect on general locomotion (δ-KO C57BL/6 mice [8]): no effect on general locomotion | effect on general locomotion (WT C57BL/6 mice [9]): no effect on general locomotion

COC1=Cc2ccnc3ccnc(c23)C1=O [demethyl (oxy) –aaptamine (12), demethyl (oxy) –aaptamine]
μ-OR agonist activity in HTS of extract / LC-MS fractions [1]: very weak partial agonism | EC50 ([1]; read-out: EC50 μ-OR): 4.1 ± 1.2 µM | δ-OR agonist activity in HTS of extract / LC-MS fractions [2]: measurable δ-OR agonist activity

O=C1c2ccccc2-[n+]2ccc3c([nH]c4ccccc43)c21 [fascaplysin (17), fascaplysin]
EC50 [1]: 6.3 ± 0.2 µM | Emax ([1]; read-out: Emax at the μ-OR): 100% | μ-OR endocytosis by immunofluorescence (μ-OR [3]): promoted substantial endocytosis; also recorded: promoted μ-OR endocytosis | activity at δ-OR (agonist or antagonist) [2]: no significant agonist or antagonist activity | μ-OR endocytosis, biotin protection assay (μ-OR [4]): promoted substantial endocytosis; also recorded: promoted μ-OR endocytosis | toxic concentration (HEK 293T cells): higher than 50 μM | Emax (human μ-OR [10]): 111% | Emax (human μ-OR [11]): 78% | activity at κ-OR (agonist or antagonist) (κ-OR): no significant agonist or antagonist activity

CCC(=O)C(CC(C)N(C)C)(c1ccccc1)c1ccccc1 (centres unmarked) [methadone (S6), methadone]
μ-OR endocytosis by immunofluorescence (μ-OR [3]): also promoted endocytosis; also recorded: promoted μ-OR endocytosis | μ-OR endocytosis, biotin protection assay (μ-OR [4]): promoted significant endocytosis; also recorded: promoted μ-OR endocytosis

CN1CC[C@]23c4c5ccc(O)c4O[C@H]2[C@@H](O)C=C[C@H]3[C@H]1C5 [morphine (1), morphine]
μ-OR endocytosis by immunofluorescence (μ-OR [3]): did not promote significant endocytosis | μ-OR endocytosis, biotin protection assay (μ-OR [4]): induced no significant endocytosis

CNc1c2c(c3nc4ccccc4c4c3c1N=C4)NCCC2=O [plakinidine A (19), plakinidine A]
activity at μ-OR (agonist or antagonist) [1]: not active | activity at δ-OR (agonist or antagonist) [2]: not active

CC(C)c1c2c(c3nc4ccccc4c4c3c1N=C4)NCCC2=O [plakinidine B (20), plakinidine B]
activity at μ-OR (agonist or antagonist) [1]: not active | activity at δ-OR (agonist or antagonist) [2]: not active

mitragynine [mitragynine (21)]
μ-OR endocytosis by immunofluorescence (μ-OR [3]): did not promote receptor endocytosis
